ChEMBL document CHEMBL1153551, “Resveratrol modulates phagocytosis of bacteria through an NF-kappaB-dependent gene program” (Antimicrob Agents Chemother, 2008)
The source made the active and inactive calls.

How the values were obtained:
THP-1 [1] = assay: Inhibition of heat killed Staphylococcus aureus 209P-induced TNF alpha production in human THP1 cells at 1 to 100 uM after 6 hrs by ELISA; assay type: functional, cell-based
Procedure, shortened: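 THP-1 or RAW264.7 cells (1 × 10⁶/well, 16 h) were washed and pretreated 1 h with resveratrol. Serum-free stimulation with heat-killed E. coli or S. aureus at 1:100 followed for 0, 2, 4 or 6 h. TNF-α in supernatants (400 × g spin) was measured by ELISA: human kit for THP-1, mouse kit for RAW264.7. Triplicates.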

THP-1 [2] = assay: Inhibition of FSL-1-induced increase in phagocytosis of FITC-conjugated Escherichia coli K12 in human THP1 cells using trypan blue staining after 20 mins by flow cytometry; assay type: functional, cell-based
Procedure, shortened: (§1)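 THP-1 or RAW264.7 cells (1 × 10⁶/ml) were pretreated 24 h with FSL-1 (0, 1, 10, 100 nM), washed, then given resveratrol (10, 50, 100 μM) for 1 h serum-free. Heat-killed FITC-E. coli (1:10) or FITC-S. aureus (1:100) followed. Surface fluorescence was quenched with 0.2% trypan blue and cells fixed in 1% paraformaldehyde. Flow cytometry mean fluorescence intensity, triplicates.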

RAW264.7 [3] = assay: Inhibition of phagocytosis of FITC-conjugated Staphylococcus aureus 209P in mouse RAW264.7 cells using trypan blue staining after 80 mins by flow cytometry; assay type: functional, cell-based
RAW264.7 [4] = assay: Inhibition of phagocytosis of FITC-conjugated Escherichia coli K12 in mouse RAW264.7 cells using trypan blue staining after 60 mins by flow cytometry; assay type: functional, cell-based
Procedure, shortened: (§2)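 Serum-free THP-1 or RAW264.7 cells were treated 1 h with resveratrol, then incubated 0, 20, 40, 60 or 80 min with heat-killed FITC-E. coli at 1:100 cell:bacterium. Outer fluorescence was quenched with 0.2% trypan blue and cells fixed in 1% paraformaldehyde. Internalized fluorescence was read as flow cytometry MFI; mean and SD of triplicates.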

RAW264.7 [5] = assay: Inhibition of phagocytosis of FITC-conjugated Escherichia coli K12 in mouse RAW264.7 cells using trypan blue staining after 40 mins by flow cytometry; assay type: functional, cell-based; procedure, shortened: as §2
RAW264.7 [6] = assay: Inhibition of phagocytosis of FITC-conjugated Staphylococcus aureus 209P in mouse RAW264.7 cells using trypan blue staining after 40 mins by flow cytometry; assay type: functional, cell-based
THP-1 [7] = assay: Inhibition of FSL1-induced upregulation of CD36 mRNA expression in human THP1 cells at 100 uM after 1 hr by RT-PCR; assay type: functional, cell-based
Procedure, shortened: (§3)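 Serum-free THP-1 cells primed 24 h with 100 nM FSL-1 were given 100 μM resveratrol or 0.1% DMSO for 1 h. Total RNA from 5 × 10⁶ cells was reverse-transcribed with oligo(dT) and PCR-amplified for MSR1, CD36, DC-SIGN and Dectin-1 (30 cycles) with β-actin as reference (25 cycles). Products were resolved on 3% agarose with ethidium bromide.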

HEK293 [8] = assay: Inhibition of DC-SIGN expression in HEK293 cells expressing DC-SIGN at 100 uM by Western blot analysis; assay type: functional, cell-based; conditions: Homo sapiens
Procedure, shortened: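 293/DC-SIGN cells (1 × 10⁷ per 10-cm dish, DMEM complete medium, 16 h) were washed and exposed to 100 μM resveratrol for 0, 30, 60, 90 or 120 min. Lysates in SDS sample buffer with protease inhibitors were boiled and run on 10% SDS-PAGE, then blotted to nitrocellulose. Probes were anti-DC-SIGN or anti-β-actin mAb (4°C overnight), then HRP anti-mouse IgG.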

HEK293 [9] = assay: Inhibition of heat killed Escherichia coli K12-induced nuclear translocation of p65 element of NF-kappaB in HEK293 cells expressing TLR2 at 100 uM pretreated for 1 hr before 6 hrs heat killed bacterial stimulation by immunostaining method; assay type: cell-based; conditions: Homo sapiens
Procedure, shortened: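 293/TLR2 cells on poly-L-lysine coverslips were given 100 μM resveratrol or 0.1% DMSO for 1 h, then heat-killed E. coli or S. aureus (1:100) for 6 h. Cells were fixed in methanol at −20°C for 5 min and stained with rabbit anti-p65 pAb (1 μg/ml, 45 min RT), then Alexa 594 anti-rabbit IgG. Nuclear p65 was viewed by confocal microscopy.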

RAW264.7 [10] = assay: Inhibition of phagocytosis of FITC-conjugated Staphylococcus aureus 209P in mouse RAW264.7 cells using trypan blue staining after 60 mins by flow cytometry; assay type: functional, cell-based
RAW264.7 [11] = assay: Inhibition of FSL-1-induced increase in phagocytosis of FITC-conjugated Escherichia coli K12 in mouse RAW264.7 cells using trypan blue staining after 20 mins by flow cytometry; assay type: functional, cell-based; procedure, shortened: as §1
THP-1 [12] = assay: Inhibition of FSL1-induced upregulation of MSR1 mRNA expression in human THP1 cells at 100 uM after 1 hr by RT-PCR; assay type: functional, cell-based; procedure, shortened: as §3
RAW264.7 [13] = assay: Inhibition of phagocytosis of FITC-conjugated Escherichia coli K12 in mouse RAW264.7 cells using trypan blue staining after 20 mins by flow cytometry; assay type: functional, cell-based; procedure, shortened: as §2
RAW264.7 [14] = assay: Inhibition of phagocytosis of FITC-conjugated Staphylococcus aureus 209P in mouse RAW264.7 cells using trypan blue staining after 20 mins by flow cytometry; assay type: functional, cell-based
THP-1 [15] = assay: Inhibition of phagocytosis of FITC-conjugated Escherichia coli K12 in human THP1 cells using trypan blue staining after 20 mins by flow cytometry; assay type: functional, cell-based; procedure, shortened: as §2
THP-1 [16] = assay: Inhibition of phagocytosis of FITC-conjugated Staphylococcus aureus 209P in human THP1 cells using trypan blue staining after 80 mins by flow cytometry; assay type: functional, cell-based
RAW264.7 [17] = assay: Inhibition of phagocytosis of FITC-conjugated Staphylococcus aureus 209P in mouse RAW264.7 cells assessed as reduction in ratio of number of bacterial cells to phagocytes using trypan blue staining by flow cytometry; assay type: functional, cell-based
Procedure, shortened: (§4)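 THP-1 or RAW264.7 cells received resveratrol for 1 h serum-free, then a range of doses of heat-killed FITC-E. coli or FITC-S. aureus. Trypan blue (0.2%) quenched bound bacteria and 1% paraformaldehyde fixed the cells. Flow cytometry MFI of internalized bacteria was plotted against bacterial dose; triplicates.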

HEK293 [18] = assay: Inhibition of heat killed Staphylococcus aureus 209P-induced NF-kappaB activation in HEK293 cells expressing TLR2 pretreated for 1 hr before 6 hrs heat killed bacterial stimulation by luciferase reporter gene assay; assay type: cell-based; conditions: Homo sapiens
Procedure, shortened: (§5)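 293/TLR2 cells (1 × 10⁵/well) were transfected with 50 ng pNF-κB-Luc, 5 ng pRL-TK and 445 ng pcDNA3. After 24 h they were pretreated 1 h with resveratrol, then stimulated 6 h serum-free with FSL-1 (1, 10, 100 nM) or heat-killed E. coli or S. aureus (1:1, 1:10, 1:100). Dual luciferase readout, triplicates.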

HEK293 [19] = assay: Inhibition of heat killed Escherichia coli K12-induced NF-kappaB activation in HEK293 cells expressing TLR2 pretreated for 1 hr before 6 hrs heat killed bacterial stimulation by luciferase reporter gene assay; assay type: cell-based; conditions: Homo sapiens; procedure, shortened: as §5
HEK293 [20] = assay: Inhibition of phagocytosis of heat killed FITC-conjugated Escherichia coli K12 in HEK293 at 100 uM by after 1 hr; assay type: functional, cell-based; conditions: Homo sapiens
Procedure, shortened: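 293/DC-SIGN cells (5 × 10⁵/ml) were plated the day before, washed and treated 1 h with resveratrol. Heat-killed FITC-E. coli or S. aureus were added for 1 h at various cell:bacterium ratios. Trypan blue (0.2%) quenched surface fluorescence and 1% paraformaldehyde fixed the cells. Flow cytometry MFI, triplicates.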

THP-1 [21] = assay: Inhibition of phagocytosis of FITC-conjugated Staphylococcus aureus 209P in human THP1 cells assessed as reduction in ratio of number of bacterial cells to phagocytes using trypan blue staining by flow cytometry; assay type: functional, cell-based; procedure, shortened: as §4

Measured: Activity

Oc1ccc(/C=C/c2cc(O)cc(O)c2)cc1
active: THP-1 [1] | THP-1 [2] Dose-dependent effect | RAW264.7 [3] Dose-dependent effect | RAW264.7 [4] Dose-dependent effect | RAW264.7 [5] Dose-dependent effect | RAW264.7 [6] Dose-dependent effect | THP-1 [7] | HEK293 [8] | HEK293 [9] | RAW264.7 [10] Dose-dependent effect | RAW264.7 [11] Dose-dependent effect | THP-1 [12] | RAW264.7 [13] Dose-dependent effect | RAW264.7 [14] Dose-dependent effect | THP-1 [15] Dose-dependent effect | THP-1 [16] Dose-dependent effect | RAW264.7 [17] | HEK293 [18] | HEK293 [19] | HEK293 [20] Dose-dependent effect | THP-1 [21]
